According to article PMC3729352 (Pharmacological research : the official journal of the …, 2011):

Key:
[1] = Transepithelial transport across MDCKII parental monolayers; type: in vitro ADME, canine; conditions: dog, MDCK
[2] = target: T1, mouse Abcg2 (Mus musculus, UniProt Q7TMS5); experiment: Transepithelial transport across MDCKII monolayers over-expressing mouse Abcg2; type: in vitro ADME
T1 sequence (Q7TMS5 1-657): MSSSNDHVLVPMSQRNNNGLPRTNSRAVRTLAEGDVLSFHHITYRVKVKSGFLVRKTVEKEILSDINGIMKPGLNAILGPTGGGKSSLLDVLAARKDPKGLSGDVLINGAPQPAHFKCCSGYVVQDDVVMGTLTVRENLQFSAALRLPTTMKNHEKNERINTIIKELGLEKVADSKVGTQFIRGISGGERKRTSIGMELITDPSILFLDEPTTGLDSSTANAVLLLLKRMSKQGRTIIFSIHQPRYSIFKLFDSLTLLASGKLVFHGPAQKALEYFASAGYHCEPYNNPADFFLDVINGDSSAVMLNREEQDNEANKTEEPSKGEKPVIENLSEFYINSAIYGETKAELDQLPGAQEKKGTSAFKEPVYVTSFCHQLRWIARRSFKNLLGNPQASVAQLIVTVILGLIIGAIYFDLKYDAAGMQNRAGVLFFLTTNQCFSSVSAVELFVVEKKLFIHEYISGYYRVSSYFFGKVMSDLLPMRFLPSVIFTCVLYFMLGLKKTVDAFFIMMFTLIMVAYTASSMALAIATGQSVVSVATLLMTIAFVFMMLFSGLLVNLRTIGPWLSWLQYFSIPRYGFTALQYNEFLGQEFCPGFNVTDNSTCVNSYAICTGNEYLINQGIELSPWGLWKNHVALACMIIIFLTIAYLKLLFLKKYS

[3] = Plasma and tissue levels of URB937 in wild-type and Abcg2-/- mice; type: in vivo, mouse; conditions: 25 mg-kg^−1 s.c., mean ± SEM; for Level of URB937 in brain / Level of URB937 in kidney / Level of URB937 in liver / Level of URB937 in spinal cord: 1 h; for concentration at 1 h: mouse, plasma, sc, 25 mg-kg^−1, Level of URB937 in plasma
In short: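 Dosing: test compound 25 mg-kg−1 s.c. in saline/PEG400/Tween-80 (18:1:1) to Abcg2−/− (n = 4) and wild-type littermates (n = 5); killed at 1 h. Plasma obtained by cardiac puncture and spun 2000 × g. Tissue homogenates and plasma extracted with methanol/chloroform (1:2) containing internal standard. Analysis by ESI-LC/MS on a C18 column with a methanol/water gradient (0.25% acetic acid, 5 mM ammonium acetate) at m/z 377; mean ± SEM.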

[4] = target: T2, FAAH (Mus musculus, UniProt O08914); experiment: Ex vivo FAAH activity in tissues of wild-type and Abcg2-/- mice after URB937; conditions: URB937 25 mg-kg^−1 s.c., 1 h
T2 sequence (O08914 1-579): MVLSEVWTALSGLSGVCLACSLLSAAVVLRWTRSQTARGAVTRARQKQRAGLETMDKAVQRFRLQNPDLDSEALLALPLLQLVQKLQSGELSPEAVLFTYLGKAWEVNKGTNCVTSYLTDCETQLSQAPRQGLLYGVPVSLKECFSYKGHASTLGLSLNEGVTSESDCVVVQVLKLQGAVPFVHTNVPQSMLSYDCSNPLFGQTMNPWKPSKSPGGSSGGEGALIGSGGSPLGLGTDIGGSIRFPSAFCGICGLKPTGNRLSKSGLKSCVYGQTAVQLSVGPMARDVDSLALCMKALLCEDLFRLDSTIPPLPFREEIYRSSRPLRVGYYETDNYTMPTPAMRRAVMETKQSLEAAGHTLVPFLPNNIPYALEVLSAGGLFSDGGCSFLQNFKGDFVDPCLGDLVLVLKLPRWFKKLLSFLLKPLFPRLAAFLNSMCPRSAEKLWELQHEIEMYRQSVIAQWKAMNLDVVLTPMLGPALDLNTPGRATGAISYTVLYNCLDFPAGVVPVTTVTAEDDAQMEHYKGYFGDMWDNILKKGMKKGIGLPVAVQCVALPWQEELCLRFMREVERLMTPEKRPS
In short: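 Male Abcg2−/− mice (n = 4) and wild-type FVB littermates (n = 5), 9–13 weeks, given test compound at 25 mg-kg−1 s.c. in saline/PEG400/Tween-80 (18:1:1). Killed 1 h later; tissues homogenized in 50 mM Tris-HCl pH 7.5 with 0.32 M sucrose. FAAH assay: 37°C, 30 min, 0.05% BSA, 50 µg protein (100 µg liver), 10 µM anandamide plus [3H]-anandamide. Read-out: aqueous-phase scintillation counting; mean ± SEM.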

[5] = target: T3, human ABCG2 (Homo sapiens, UniProt Q9UNQ0)
T3 sequence (Q9UNQ0 1-655): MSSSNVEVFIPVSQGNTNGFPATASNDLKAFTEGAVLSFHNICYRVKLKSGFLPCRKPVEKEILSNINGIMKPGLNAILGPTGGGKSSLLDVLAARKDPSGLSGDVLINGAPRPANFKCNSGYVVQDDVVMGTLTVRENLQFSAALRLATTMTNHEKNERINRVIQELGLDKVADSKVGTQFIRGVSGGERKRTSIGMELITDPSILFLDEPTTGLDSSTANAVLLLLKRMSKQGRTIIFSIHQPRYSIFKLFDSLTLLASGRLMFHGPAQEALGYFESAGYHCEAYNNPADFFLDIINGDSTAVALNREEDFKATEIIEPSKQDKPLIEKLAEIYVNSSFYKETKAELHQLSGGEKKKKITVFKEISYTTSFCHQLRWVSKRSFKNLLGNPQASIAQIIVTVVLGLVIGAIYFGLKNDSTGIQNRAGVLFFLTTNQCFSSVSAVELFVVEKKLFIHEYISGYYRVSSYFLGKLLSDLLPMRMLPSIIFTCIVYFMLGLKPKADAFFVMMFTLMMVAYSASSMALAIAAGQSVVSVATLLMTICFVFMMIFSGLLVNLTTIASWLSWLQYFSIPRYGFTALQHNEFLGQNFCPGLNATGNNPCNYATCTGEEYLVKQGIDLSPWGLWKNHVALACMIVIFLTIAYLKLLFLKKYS

[6] = target: T2, FAAH; conditions: cited from earlier work
[7] = target: T4, ABCG2 (Mus musculus, UniProt Q7TMS5); type: in vivo; conditions: Ko143 0, 1, 3 and 10 mg-kg^−1 i.p., 20 min prior to URB937 25 mg-kg^−1 s.c., ex vivo 1 h after URB937
T4 sequence (Q7TMS5 1-657): T1 sequence (Q7TMS5 1-657)

NC(=O)c1cccc(-c2cc(OC(=O)NC3CCCCC3)ccc2O)c1 [URB937, cyclohexylcarbamic acid 3'-carbamoyl-6-hydroxybiphenyl-3-yl ester]
efflux ratio at 4 h, 5 µM [1]: 1.5
efflux ratio at 4 h, 5 µM ([2]; mouse): 13.6
increase of relative transport ratio by over-expression vs parental cells ([2]; mouse Abcg2 over-expression): ~10 folds
Level of URB937 in brain ([3]; Abcg2^−/− mice): 1.15 ± 0.04 pmol/mg
Level of URB937 in kidney ([3]; Abcg2^−/− mice): 34.97 ± 0.35 pmol/mg
Level of URB937 in liver ([3]; Abcg2^−/− mice): 7.75 ± 2.3 pmol/mg
Level of URB937 in spinal cord ([3]; Abcg2^−/− mice): 0.80 ± 0.10 pmol/mg
concentration at 1 h ([3]; Abcg2^−/− mice): 6.95 ± 0.9 µM
concentration at 1 h ([3]; wild-type mice): 8.34 ± 1.7 µM
Level of URB937 in brain ([3]; wild-type mice): 0.46 ± 0.12 pmol/mg
Level of URB937 in kidney ([3]; wild-type mice): 33.88 ± 3.3 pmol/mg
Level of URB937 in liver ([3]; wild-type mice): 7.51 ± 3.1 pmol/mg
Level of URB937 in spinal cord ([3]; wild-type mice): 0.29 ± 0.04 pmol/mg
reduction in FAAH activity in brain and spinal cord ([4]; Abcg2^−/− mice compared to wild-type): 80%
FAAH activity in liver and kidney tissue ([4]; wild-type and Abcg2^−/− mice): nearly abolished
inhibition of FAAH activity in CNS ([4]; wild-type mice): almost no inhibition
increase of relative transport ratio by over-expression vs parental cells [5]: ~10 folds
potency at inhibiting FAAH activity in mouse liver relative to mouse brain ([6]; mouse liver vs mouse brain): 400 times
half-maximal effective dose (ID50), liver FAAH activity ([6]; systemic administration in mice, liver): 0.1 mg/kg
FAAH activity in forebrain, hypothalamus and spinal cord ([6]; systemic administration in mice): fails to alter

COc1ccc2c3c([nH]c2c1)[C@H](CC(C)C)N1C(=O)[C@H](CCC(=O)OC(C)(C)C)NC(=O)[C@@H]1C3 [Ko143, reference compound]
inhibition of Abcg2-mediated transport of URB937 ([2]; Ko143 1 µM, URB937 5 µM, MDCKII-Abcg2): completely inhibited
brain FAAH activity [7]: dose-dependent decrease
